Screening results from PubChem BioAssay.
ROMK primary – modulates human ROMK potassium channel activity; B-score at 10 µM; 130,000 tested, 2% active; Tet-inducible ROMK, thallium flux fluorescence; actives lie on both sides; AID 1918;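 active = signal ratio slope over the read window, or its plate-corrected B-score, at least 3 SD from the plate mean, either direction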;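 also: B-score of the F/F0 ratio slope over 7 to 12 s after thallium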
NCF1 inh – blocks human p47phox regulatory protein of NADPH oxidases | P14598 | p47phox/p22phox peptide binding, fluorescence polarization, 2 h | inhibition, % at 24.7 µM | 220,000 tested, 0.53% active | AID 1274;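 active = inhibition above about 30%, limit read from the data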;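 also: 0% = p47phox with labelled peptide and 100% = labelled peptide alone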
Target sequence (P14598 whole entry, looked up): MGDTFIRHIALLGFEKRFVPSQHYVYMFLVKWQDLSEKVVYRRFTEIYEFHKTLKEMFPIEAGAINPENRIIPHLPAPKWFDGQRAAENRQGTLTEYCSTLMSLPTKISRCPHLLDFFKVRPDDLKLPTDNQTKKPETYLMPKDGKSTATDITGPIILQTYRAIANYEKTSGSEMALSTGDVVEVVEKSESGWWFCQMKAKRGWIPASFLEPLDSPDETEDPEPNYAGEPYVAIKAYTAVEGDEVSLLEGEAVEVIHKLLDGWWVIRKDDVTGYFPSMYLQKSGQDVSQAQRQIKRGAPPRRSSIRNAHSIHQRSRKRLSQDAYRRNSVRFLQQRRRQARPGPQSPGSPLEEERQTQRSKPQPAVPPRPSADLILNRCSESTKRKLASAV
Cl transport mod – modulates chloride dependent transport by human KCC2; KCC2 cells, thallium flux FluoZin-2 fluorescence; B-score of Tl+ flux slope (higher = more flux/activation; lower = inhibition) at 10 µM; 190,000 tested, 2.2% active; AID 1456;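 active = thallium flux slope and its plate-corrected score both differing from the plate sample mean at a set confidence after two filtering rounds, in either direction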;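 also: slope of fluorescence scaled to starting intensity during 10 to 20 s after thallium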
WT yeast gro inh – growth inhibition of WT yeast, mitochondrial fusion screen. mitochondrial fusion phenotypic screen, WT strain. inhibition, % at 10 µM. 190,000 tested, 2.1% active; in the data active = inhibition above about 58%; tested in S. cerevisiae
14-3-3 Bad inh – disrupts binding of bovine 14-3-3 zeta to phospho-Bad peptide. P63103. TR-FRET 14-3-3zeta/Dy647-pBad peptide displacement, 1 h. inhibition, % at 21.7 µM. 220,000 tested, 0.71% active. AID 781;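 active = inhibition above about 70%, limit read from the data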;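 also: 0% = full 14-3-3 plus peptide FRET controls and 100% = background without 14-3-3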
RBBP9 inh – inhibitors of human serine hydrolase RBBP9; O75884; recombinant RBBP9, FP-Rh probe fluorescence polarization; inhibition, % at 7.94 µM; 220,000 tested, 0.2% active; AID 1515;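 active = inhibition above the campaign mean of all tested compounds plus 3 SD, cut at about 14% in these data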;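 also: plate controls were DMSO wells with RBBP9 for no effect and wells lacking RBBP9 protein for full effect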
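System: RBBP9 protein / Quantity: 2.5 µM RBBP9 dispensing solution, before mixing / Also added: Serine-hydrolase probe FP-Rh, 375 nM pre-mixing / Dosing: 7.94 µM single dose, 0.794% DMSO / Timing: enzyme-compound preincubation 30 min, then probe labeling 45 min, 25 °C / Signal: FP readout at 525/598 nm / Controls: DMSO-treated enzyme wells and wells lacking RBBP9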
Starred values were filed as active, the others as inactive. Hits are enriched below; roughly 5.8% of the tested compounds scored in any of these assays.

Screening CC(C)(C)NC(=O)COC(=O)c1ccc(Cl)cc1O returned ROMK primary -0.2, NCF1 inh -0.1, Cl transport mod -0.965, WT yeast gro inh -6.5, 14-3-3 Bad inh -1.5 and RBBP9 inh -4.9.
CN(C)S(=O)(=O)c1cc(NC(=O)COC(=O)c2ccc3c(c2)OCO3)ccc1Cl was read as NCF1 inh -2.9, Cl transport mod -0.155, WT yeast gro inh -14.7, 14-3-3 Bad inh -4.1 and RBBP9 inh -6.9.
Cc1ccc(NC(=O)Cn2c(O)c(N=NC(=O)c3ccncc3)c3ccccc32)cc1 was read as ROMK primary -0.0123, NCF1 inh 11.7, Cl transport mod 0.503, WT yeast gro inh -0.2, 14-3-3 Bad inh 20.7 and RBBP9 inh -4.8.
CCOC(=O)C[n+]1c(C)sc2ccc(OC)cc21 was read as ROMK primary 0.00707, NCF1 inh -0.2, Cl transport mod -0.567, WT yeast gro inh 7.2, 14-3-3 Bad inh 79.7* and RBBP9 inh -17.9.
Cc1ccc(S(=O)(=O)N2CCN(CC(=O)N/N=C\C(Cl)=C\c3ccccc3)CC2)cc1 was read as ROMK primary 0.0184, NCF1 inh -4.5, Cl transport mod 0.123, WT yeast gro inh -6.5, 14-3-3 Bad inh -2.5 and RBBP9 inh -7.2.
Screening Fc1ccc(CO/N=C/C2=C(Cl)c3ccccc3CC2)cc1 returned ROMK primary 1.47, NCF1 inh -0.7, Cl transport mod -0.297, WT yeast gro inh 58.0*, 14-3-3 Bad inh 2.7 and RBBP9 inh -5.7.
Screening CCCC1CC(C)(c2csc(Nc3ccc(OCC)cc3)n2)OC1=O (centres undefined) returned NCF1 inh 2.3, Cl transport mod -0.25, WT yeast gro inh 69.0*, 14-3-3 Bad inh -2.9 and RBBP9 inh 1.1.
CC(C)C1(C(C)C)OC(=O)c2ccccc21 was read as ROMK primary -0.267, NCF1 inh 2.3, Cl transport mod -0.139, WT yeast gro inh 11.2, 14-3-3 Bad inh 5.4 and RBBP9 inh -6.6.
`O=C1CNC(=S)N1Cc1ccccc1` gave ROMK primary 0.102, NCF1 inh 0.0, Cl transport mod 1.18, WT yeast gro inh -12.3, 14-3-3 Bad inh -5.7 and RBBP9 inh -9.1.
Cc1cc(C)nc(N/N=C/c2cc(C)n(CC(F)(F)F)c2C)n1 was read as ROMK primary 1.42, NCF1 inh -3.7, Cl transport mod 0.544, WT yeast gro inh 2.4, 14-3-3 Bad inh -18.5 and RBBP9 inh -0.5.
For O=C(Nc1ncc(Cc2ccccc2Cl)s1)C1=NCCN1 the results were NCF1 inh -27.8, Cl transport mod 0.388, WT yeast gro inh 73.2*, 14-3-3 Bad inh -4.0 and RBBP9 inh -4.0.
Screening COc1cccc(C(=O)N2CCC(N3CC(C)OC(C)C3)CC2)c1 (centres undefined) returned ROMK primary 0.109, NCF1 inh 6.8, Cl transport mod 0.199, WT yeast gro inh -3.0, 14-3-3 Bad inh 26.3 and RBBP9 inh 1.7.
Screening O=C(/C=C/C=C/c1ccccc1)CC1(O)C(=O)N(CCc2ccccc2)c2ccccc21 (centres undefined) returned ROMK primary 1.1, NCF1 inh -5.0, Cl transport mod 0.391, WT yeast gro inh 60.2*, 14-3-3 Bad inh -0.9 and RBBP9 inh -6.7.
Screening C(=N/Nc1nc(-c2ccccc2)cc(-c2ccccc2)n1)/c1cccnc1 returned NCF1 inh -12.7, Cl transport mod -1.62, WT yeast gro inh 67.7*, 14-3-3 Bad inh 0.6 and RBBP9 inh -2.6.
Screening O=c1[nH]c(/C=C/c2cccc3ccccc23)nc2ccccc12 returned ROMK primary -0.421, NCF1 inh 53.8*, Cl transport mod 1.75, WT yeast gro inh 11.1, 14-3-3 Bad inh 58.1 and RBBP9 inh -16.8.
`O=C1OC2(CCCCC2)OC(=O)C1=CNc1nc2ccccc2s1` gave ROMK primary 0.0175, NCF1 inh -10.2, Cl transport mod 3.67*, WT yeast gro inh 11.1, 14-3-3 Bad inh 60.5 and RBBP9 inh -1.3.
Cc1ccc2nc(NC(=O)C3CCN(S(=O)(=O)c4cccs4)CC3)sc2c1 was read as NCF1 inh 0.8, Cl transport mod -1.98, WT yeast gro inh 17.0, 14-3-3 Bad inh 7.7 and RBBP9 inh -23.0.
Screening Fc1ccc(NC(=S)NN=C2CCCCCC2)cc1 returned NCF1 inh -9.3, Cl transport mod 21.7*, WT yeast gro inh 3.9, 14-3-3 Bad inh 0.6 and RBBP9 inh -10.4.
